The source of these data is ChEMBL document CHEMBL1140405, “6-Acylamino-2-aminoquinolines as potent melanin-concentrating hormone 1 receptor antagonists. Identification, structure-activity relationship, and investigation of binding mode” (J Med Chem, 2005).

The target of assay [1] is T1, 5-hydroxytryptamine receptor 2C (Homo sapiens, UniProt P28335).
T1 sequence (P28335 whole entry): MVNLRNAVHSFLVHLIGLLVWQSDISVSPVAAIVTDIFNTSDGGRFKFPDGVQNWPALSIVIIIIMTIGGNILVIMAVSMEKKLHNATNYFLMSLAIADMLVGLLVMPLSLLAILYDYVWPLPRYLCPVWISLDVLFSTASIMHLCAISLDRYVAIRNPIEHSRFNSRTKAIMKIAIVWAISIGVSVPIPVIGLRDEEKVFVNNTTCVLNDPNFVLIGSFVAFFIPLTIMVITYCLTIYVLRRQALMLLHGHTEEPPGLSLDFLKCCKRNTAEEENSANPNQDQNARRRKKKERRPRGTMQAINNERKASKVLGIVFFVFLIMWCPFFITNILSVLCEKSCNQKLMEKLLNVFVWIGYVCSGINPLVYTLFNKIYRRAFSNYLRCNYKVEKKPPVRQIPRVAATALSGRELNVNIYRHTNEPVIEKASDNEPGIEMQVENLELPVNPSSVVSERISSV
Description: Inhibitory concentration against 5-hydroxytryptamine 2C receptor expressed in CHO-K1 cells using [3H]mesulergine. It is filed as cell-based. The gist of the method: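 SPA competition binding on purchased membranes from CHO-K1 cells expressing h5-HT2c (4 μg/well), with YSi-WGA beads (0.4 mg/well) and [3H]mesulergine tracer, across various test-compound concentrations. Buffer is 50 mM Tris pH 7.7, 50 mM MgCl2 and 0.1% pargyline. Nonspecific binding uses 1 μM cold mesulergine. IC50 is taken by nonlinear regression.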

Assay [2] deals with Histamine H1 receptor (Homo sapiens, UniProt P35367). Description: Inhibitory concentration against Histamine H1 receptor.
Sequence of Histamine H1 receptor (P35367 whole entry): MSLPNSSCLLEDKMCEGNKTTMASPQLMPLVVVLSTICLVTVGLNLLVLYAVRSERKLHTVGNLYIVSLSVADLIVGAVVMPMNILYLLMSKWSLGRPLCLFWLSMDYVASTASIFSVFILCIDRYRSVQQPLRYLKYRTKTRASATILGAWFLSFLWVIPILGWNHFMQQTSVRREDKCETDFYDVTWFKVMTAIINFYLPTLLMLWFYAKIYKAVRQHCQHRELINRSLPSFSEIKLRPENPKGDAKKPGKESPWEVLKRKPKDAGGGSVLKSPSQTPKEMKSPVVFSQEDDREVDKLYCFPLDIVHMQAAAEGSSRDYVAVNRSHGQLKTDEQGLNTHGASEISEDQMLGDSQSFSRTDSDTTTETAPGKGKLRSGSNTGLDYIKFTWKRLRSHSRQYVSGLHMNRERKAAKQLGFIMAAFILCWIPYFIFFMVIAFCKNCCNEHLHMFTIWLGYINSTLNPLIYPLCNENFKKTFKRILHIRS
The target of assay [3] is 5-hydroxytryptamine receptor 1B (Homo sapiens, UniProt P28222). Description: Inhibitory concentration against 5-hydroxytryptamine 1B receptor.
Sequence of 5-hydroxytryptamine receptor 1B (P28222 whole entry): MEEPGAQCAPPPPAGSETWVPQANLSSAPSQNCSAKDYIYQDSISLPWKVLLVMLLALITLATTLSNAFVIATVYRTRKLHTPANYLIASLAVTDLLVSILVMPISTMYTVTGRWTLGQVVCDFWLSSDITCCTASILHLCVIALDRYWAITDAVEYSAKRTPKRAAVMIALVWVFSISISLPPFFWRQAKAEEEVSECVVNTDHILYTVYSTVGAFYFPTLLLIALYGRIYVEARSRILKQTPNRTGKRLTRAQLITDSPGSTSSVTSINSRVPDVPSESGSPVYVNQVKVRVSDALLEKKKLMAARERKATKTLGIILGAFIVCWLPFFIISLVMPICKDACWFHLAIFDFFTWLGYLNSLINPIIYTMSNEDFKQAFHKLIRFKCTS
Assay [4] addresses Sodium-dependent dopamine transporter (Homo sapiens, UniProt Q01959). Description: Inhibitory concentration against dopamine transporter.
Assay [5] concerns the target Histamine H2 receptor (Homo sapiens, UniProt P25021). Description: Inhibitory concentration against Histamine H2 receptor.
For assay [6], the target named is T2, Muscarinic acetylcholine receptor M2 (Homo sapiens, UniProt P08172).
T2 sequence (P08172 whole entry): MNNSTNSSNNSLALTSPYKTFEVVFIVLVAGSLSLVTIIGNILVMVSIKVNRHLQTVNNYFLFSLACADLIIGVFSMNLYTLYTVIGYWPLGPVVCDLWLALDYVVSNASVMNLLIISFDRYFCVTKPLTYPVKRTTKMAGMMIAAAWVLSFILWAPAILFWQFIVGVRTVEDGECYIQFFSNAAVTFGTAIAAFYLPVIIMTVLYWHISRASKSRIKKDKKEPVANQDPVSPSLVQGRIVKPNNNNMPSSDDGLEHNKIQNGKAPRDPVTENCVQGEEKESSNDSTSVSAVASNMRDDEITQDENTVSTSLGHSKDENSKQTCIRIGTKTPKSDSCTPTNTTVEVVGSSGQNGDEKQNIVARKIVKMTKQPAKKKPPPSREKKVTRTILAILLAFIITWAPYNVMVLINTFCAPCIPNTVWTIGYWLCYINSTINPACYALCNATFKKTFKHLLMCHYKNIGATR
Description: Inhibitory concentration against muscarinic acetylcholine receptor M2.

The target of assay [7] is D(1A) dopamine receptor (Homo sapiens, UniProt P21728). Description: Inhibitory concentration against dopamine receptor D1.
Sequence of D(1A) dopamine receptor (P21728 whole entry): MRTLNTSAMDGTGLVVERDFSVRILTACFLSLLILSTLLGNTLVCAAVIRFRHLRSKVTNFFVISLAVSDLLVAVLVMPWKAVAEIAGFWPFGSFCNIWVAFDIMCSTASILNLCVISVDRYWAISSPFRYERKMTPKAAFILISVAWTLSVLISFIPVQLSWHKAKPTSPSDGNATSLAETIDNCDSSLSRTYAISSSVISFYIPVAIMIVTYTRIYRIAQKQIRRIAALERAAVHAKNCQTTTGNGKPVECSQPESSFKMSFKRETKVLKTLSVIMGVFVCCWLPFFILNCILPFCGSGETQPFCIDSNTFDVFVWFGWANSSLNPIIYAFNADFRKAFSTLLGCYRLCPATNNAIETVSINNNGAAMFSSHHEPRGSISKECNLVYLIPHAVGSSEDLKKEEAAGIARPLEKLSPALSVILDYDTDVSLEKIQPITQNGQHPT
Assay [8] deals with D(3) dopamine receptor (Homo sapiens, UniProt P35462). Description: Inhibitory concentration against dopamine receptor D3.
Sequence of D(3) dopamine receptor (P35462 whole entry): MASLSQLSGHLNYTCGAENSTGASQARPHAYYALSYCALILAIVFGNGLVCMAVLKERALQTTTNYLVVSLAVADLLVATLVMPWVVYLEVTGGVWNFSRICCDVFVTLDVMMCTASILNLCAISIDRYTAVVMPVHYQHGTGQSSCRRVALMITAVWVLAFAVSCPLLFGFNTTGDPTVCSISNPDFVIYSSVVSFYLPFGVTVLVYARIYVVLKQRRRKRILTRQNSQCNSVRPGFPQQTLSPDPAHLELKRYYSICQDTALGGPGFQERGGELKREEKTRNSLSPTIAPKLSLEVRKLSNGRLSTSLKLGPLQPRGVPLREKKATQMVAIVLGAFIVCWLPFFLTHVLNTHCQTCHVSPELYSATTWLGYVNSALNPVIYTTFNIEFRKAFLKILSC
The target in assay [9] is T3, Adrenergic receptor alpha-2 (Homo sapiens, UniProt P08913+P18825+P18089).
T3 sequence (P08913 whole entry): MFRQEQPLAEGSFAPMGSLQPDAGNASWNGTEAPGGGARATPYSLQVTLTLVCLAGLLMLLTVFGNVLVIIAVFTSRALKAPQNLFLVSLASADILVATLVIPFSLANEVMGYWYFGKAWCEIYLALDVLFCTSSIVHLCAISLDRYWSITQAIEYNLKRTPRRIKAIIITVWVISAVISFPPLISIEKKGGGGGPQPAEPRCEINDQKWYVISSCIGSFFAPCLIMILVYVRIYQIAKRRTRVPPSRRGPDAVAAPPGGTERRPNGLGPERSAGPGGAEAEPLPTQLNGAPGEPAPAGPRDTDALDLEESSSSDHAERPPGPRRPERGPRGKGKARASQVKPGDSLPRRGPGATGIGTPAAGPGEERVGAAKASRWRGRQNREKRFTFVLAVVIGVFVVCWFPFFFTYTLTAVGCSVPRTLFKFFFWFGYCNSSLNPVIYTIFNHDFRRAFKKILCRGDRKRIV
T3 sequence (P18825 whole entry): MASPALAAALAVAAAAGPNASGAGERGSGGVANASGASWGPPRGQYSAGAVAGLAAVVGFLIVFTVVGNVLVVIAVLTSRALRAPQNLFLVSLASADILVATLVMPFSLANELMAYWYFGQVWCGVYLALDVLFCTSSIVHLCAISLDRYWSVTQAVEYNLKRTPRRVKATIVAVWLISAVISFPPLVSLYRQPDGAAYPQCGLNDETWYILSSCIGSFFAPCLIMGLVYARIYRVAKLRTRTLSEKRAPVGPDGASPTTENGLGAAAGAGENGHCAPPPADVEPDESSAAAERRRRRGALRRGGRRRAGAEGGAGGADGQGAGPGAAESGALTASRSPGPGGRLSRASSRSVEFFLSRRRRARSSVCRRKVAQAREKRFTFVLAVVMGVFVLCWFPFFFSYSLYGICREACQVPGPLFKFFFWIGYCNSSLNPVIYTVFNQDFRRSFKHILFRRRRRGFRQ
T3 sequence (P18089 whole entry): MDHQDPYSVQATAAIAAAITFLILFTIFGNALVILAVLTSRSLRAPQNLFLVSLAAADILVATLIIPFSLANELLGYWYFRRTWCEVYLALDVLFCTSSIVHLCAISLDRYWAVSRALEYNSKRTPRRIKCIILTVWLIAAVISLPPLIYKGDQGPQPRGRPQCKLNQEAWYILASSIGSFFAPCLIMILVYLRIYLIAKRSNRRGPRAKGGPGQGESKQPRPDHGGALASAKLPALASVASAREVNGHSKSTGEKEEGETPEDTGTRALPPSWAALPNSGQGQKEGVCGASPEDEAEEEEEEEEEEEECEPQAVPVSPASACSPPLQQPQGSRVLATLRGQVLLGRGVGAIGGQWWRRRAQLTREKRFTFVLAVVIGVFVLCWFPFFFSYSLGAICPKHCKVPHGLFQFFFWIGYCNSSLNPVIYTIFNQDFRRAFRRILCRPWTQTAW
Description: Inhibitory concentration against alpha-2 adrenergic receptor. In kind it is protein assay.

The target in assay [10] is T4, Muscarinic acetylcholine receptor M1 (Homo sapiens, UniProt P11229).
T4 sequence (P11229 whole entry): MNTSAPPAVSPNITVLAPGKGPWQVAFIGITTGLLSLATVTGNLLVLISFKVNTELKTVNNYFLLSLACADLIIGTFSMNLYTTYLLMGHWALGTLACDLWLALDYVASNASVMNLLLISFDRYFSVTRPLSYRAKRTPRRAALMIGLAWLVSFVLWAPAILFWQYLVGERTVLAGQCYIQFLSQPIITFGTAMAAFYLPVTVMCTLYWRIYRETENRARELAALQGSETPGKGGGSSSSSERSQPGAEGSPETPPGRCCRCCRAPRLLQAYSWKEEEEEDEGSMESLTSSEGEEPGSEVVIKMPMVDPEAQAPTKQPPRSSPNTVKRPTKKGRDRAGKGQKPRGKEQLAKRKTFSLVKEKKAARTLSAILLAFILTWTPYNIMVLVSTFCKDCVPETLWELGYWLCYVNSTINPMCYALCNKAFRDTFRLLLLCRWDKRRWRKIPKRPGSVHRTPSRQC
Description: Inhibitory concentration against muscarinic acetylcholine receptor M1.

Assay [11] addresses 5-hydroxytryptamine receptor 2A (Homo sapiens, UniProt P28223). Description: Inhibitory concentration against 5-hydroxytryptamine 2A receptor.

SMILES strings stand for the structures. A value given as a limit tells only on which side of the number the result lay.

Sequence of Histamine H2 receptor (P25021 whole entry): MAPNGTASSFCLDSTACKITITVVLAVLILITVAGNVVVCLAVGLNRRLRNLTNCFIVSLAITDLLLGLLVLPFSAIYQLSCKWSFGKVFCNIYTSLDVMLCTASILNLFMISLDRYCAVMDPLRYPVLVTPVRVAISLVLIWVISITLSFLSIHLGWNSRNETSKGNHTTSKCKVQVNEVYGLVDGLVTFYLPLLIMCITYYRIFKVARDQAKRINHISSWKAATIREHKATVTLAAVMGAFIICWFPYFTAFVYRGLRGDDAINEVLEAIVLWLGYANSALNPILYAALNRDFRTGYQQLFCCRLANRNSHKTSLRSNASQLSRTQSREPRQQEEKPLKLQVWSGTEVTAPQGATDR
Sequence of Sodium-dependent dopamine transporter (Q01959 whole entry): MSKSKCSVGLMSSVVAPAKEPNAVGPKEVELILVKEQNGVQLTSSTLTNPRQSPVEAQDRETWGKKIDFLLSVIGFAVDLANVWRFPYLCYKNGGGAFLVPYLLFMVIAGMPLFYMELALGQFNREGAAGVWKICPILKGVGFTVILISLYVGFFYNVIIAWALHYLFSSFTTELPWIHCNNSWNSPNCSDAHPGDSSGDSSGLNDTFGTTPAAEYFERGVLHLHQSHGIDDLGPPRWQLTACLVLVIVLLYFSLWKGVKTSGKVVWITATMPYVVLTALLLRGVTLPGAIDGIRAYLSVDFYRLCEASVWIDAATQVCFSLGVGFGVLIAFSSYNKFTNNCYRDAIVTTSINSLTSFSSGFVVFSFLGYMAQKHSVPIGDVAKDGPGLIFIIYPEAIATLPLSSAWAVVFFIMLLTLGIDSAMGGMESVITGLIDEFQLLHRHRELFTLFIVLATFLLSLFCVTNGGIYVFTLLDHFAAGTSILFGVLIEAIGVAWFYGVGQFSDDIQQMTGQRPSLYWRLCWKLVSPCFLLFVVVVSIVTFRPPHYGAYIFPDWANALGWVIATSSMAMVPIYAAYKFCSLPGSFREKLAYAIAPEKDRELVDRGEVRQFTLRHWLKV
Sequence of 5-hydroxytryptamine receptor 2A (P28223 whole entry): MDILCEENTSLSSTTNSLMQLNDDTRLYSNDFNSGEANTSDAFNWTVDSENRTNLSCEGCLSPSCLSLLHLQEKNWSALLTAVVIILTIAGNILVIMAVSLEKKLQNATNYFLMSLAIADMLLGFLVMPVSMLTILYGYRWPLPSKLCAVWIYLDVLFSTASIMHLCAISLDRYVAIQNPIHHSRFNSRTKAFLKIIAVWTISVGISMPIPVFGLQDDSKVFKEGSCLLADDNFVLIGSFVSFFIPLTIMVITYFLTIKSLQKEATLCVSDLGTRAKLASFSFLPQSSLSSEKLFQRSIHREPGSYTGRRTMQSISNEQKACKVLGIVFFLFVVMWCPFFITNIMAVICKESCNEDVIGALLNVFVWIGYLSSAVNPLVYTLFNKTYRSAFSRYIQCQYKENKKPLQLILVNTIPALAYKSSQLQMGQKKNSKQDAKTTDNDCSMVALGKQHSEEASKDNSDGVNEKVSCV

Usually IC50 stands for the midpoint of a concentration-inhibition curve. Lower therefore signals greater potency. Take `Cc1cc(N(C)CCN(C)C)nc2ccc(NC(=O)/C=C/c3ccc(OC(F)(F)F)cc3)cc12`: the IC50 is 900 nM in assay [1]; above 10000 nM in [2]; 800 nM in assay [3]; 10000 nM in assay [4]; 860 nM in assay [5]; 480 nM in assay [6]. Also, the half-maximal inhibitory concentration (IC50) in assay [7] was 900 nM; in [8] it was 2300 nM; in assay [9], 1300 nM; in assay [10], 1300 nM; in assay [11], 1900 nM.
